Converted amounts (≈) assume the structure as drawn.
Columns and labels:
MAO-B = biological target: T1, MAO-B (Rattus norvegicus, UniProt P19643); assay: Inhibition of MAO-B in rat forebrain using [14C]PEA as substrate at 30 uM incubated for 20 mins prior to substrate addition measured after 10 mins by liquid scintillation counting analysis relative to control; type: tissue-based; conditions: probe [14C]PEA
T1 sequence (P19643 whole entry): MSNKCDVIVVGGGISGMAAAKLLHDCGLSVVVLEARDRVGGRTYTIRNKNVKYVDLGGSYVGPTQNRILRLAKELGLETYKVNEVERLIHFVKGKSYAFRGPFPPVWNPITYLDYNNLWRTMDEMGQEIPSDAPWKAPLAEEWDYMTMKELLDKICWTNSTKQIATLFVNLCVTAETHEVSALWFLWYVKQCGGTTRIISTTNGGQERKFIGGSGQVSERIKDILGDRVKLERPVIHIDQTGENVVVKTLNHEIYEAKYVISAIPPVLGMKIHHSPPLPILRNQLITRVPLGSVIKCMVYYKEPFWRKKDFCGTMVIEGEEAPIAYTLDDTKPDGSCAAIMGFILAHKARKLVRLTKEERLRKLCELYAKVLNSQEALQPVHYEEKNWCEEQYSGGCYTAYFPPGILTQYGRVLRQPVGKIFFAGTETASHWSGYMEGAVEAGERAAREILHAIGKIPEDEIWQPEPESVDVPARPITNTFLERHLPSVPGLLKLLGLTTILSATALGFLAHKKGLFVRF

Cytochrome P450 3A4 = Cytochrome P450 3A4 (Homo sapiens, UniProt P08684); assay: Inhibition of human CYP3A4 assessed as terfenadine hydroxylation after 20 mins by LC/MS/MS analysis; type: ADME
How it was run: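 Human liver microsomes (0.2 mg protein/mL) with 1 mM NADPH in 50 mM HEPES pH 7.4, 10 mM MgCl2, 0.1 mM EDTA. After centrifugation, supernatant metabolite measured by LC/MS/MS. Standard curve from authentic metabolite cocktail added to unincubated reaction mix.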

Staphylococcus aureus [1] = assay: Ratio of linezolid ED50 to compound ED50 for methicillin-resistant Staphylococcus aureus SR3637 infected in po dosed JCL/ICR mouse systemic infection model; type: functional
How it was run: (§1)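 Five-week-old male JCL/ICR mice (20–25 g), five per group, infected intraperitoneally with 0.5 or 1.0 mL bacterial suspension (about 100 times the 50% lethal dose). Test and reference compounds given intravenously or orally 1 h after infection. Mortality followed over 7 days; ED50 with 95% confidence limits by the logit method.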

Staphylococcus aureus [2] = assay: Ratio of linezolid ED50 to compound ED50 for methicillin-resistant Staphylococcus aureus SR3637 infected in iv dosed JCL/ICR mouse systemic infection model; type: functional; how it was run: as §1
Staphylococcus aureus [3] = assay: Antibacterial activity against methicillin-resistant Staphylococcus aureus SR3637 infected in JCL/ICR mouse systemic infection model assessed as mortality administered as po measured over 7 days; type: functional; conditions: 168 h
How it was run: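 Five-week-old male JCL/ICR mice (20–25 g), five per group. Infected intraperitoneally with 0.5 or 1.0 mL bacterial suspension (about 100× LD50). Oral dosing 1 h post-infection. Mortality followed 7 days; ED50 with 95% confidence limits by logit method.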

Moraxella catarrhalis [4] = assay: Ratio of linezolid MIC to compound MIC for Moraxella catarrhalis SR26840 clinical isolate; type: functional
Enterococcus faecalis [5] = assay: Ratio of linezolid MIC to compound MIC for Enterococcus faecalis SR1004 clinical isolate; type: functional
Moraxella catarrhalis [6] = assay: Antibacterial activity against Moraxella catarrhalis SR26840 clinical isolate assessed as growth inhibition by CLSI broth microdilution method; type: functional
How it was run: (§2)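 MIC by CLSI broth microdilution in cation-adjusted Mueller-Hinton broth; S. pneumoniae medium supplemented with 5% lysed horse blood.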

Enterococcus faecalis [7] = assay: Antibacterial activity against Enterococcus faecalis SR1004 clinical isolate assessed as growth inhibition by CLSI broth microdilution method; type: functional; how it was run: as §2

Chain of Cytochrome P450 3A4 (P08684 whole entry): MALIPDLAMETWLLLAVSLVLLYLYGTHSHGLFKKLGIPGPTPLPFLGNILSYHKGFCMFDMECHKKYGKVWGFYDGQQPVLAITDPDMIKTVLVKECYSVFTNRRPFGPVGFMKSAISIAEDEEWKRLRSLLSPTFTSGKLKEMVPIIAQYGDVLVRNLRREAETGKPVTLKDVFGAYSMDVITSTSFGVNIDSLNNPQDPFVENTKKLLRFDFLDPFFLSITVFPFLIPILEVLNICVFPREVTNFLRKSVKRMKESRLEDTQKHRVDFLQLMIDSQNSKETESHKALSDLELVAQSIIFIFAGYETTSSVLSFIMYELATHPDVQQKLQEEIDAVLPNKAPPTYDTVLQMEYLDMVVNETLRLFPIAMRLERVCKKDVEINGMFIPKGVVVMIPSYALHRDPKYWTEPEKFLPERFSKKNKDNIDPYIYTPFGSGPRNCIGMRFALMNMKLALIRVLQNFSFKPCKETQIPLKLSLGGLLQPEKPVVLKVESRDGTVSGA

| SMILES | inhibition at 10 min, 30 µM (MAO-B) | IC50 (Cytochrome P450 3A4) | Ratio ED50 (Staphylococcus aureus [1]) | Ratio ED50 (Staphylococcus aureus [2]) | ED50 (Staphylococcus aureus [3]) | Ratio (Moraxella catarrhalis [4]) | Ratio (Enterococcus faecalis [5]) | MIC (Moraxella catarrhalis [6]) | MIC (Enterococcus faecalis [7]) |
| --- | --- | --- | --- | --- | --- | --- | --- | --- | --- |
| COC(=S)NC[C@H]1CN(c2ccc(N3CCNN(C(=O)CO)CC3)c(F)c2)C(=O)O1 | 10.1% | > 20 µM | 2 | 3 | 1.05 mg/kg | 4 | 4 | 2 µg/mL (≈ 4.53 µM) | 0.5 µg/mL (≈ 1.13 µM) |
| COC(=S)NC[C@H]1CN(c2cc(F)c(N3CCNN(C(=O)CO)CC3)c(F)c2)C(=O)O1 | 10.6% | > 20 µM |  |  | 2.07 mg/kg | 4 | 4 | 1 µg/mL (≈ 2.18 µM) | 0.25 µg/mL (≈ 0.544 µM) |
